# Measurements as given in ChEMBL document CHEMBL3860038, “Discovery of (R,E)-N-(7-Chloro-1-(1-[4-(dimethylamino)but-2-enoyl]azepan-3-yl)-1H-benzo[d]imidazol-2-yl)-2-methylisonicotinamide (EGF816), a Novel, Potent, and WT Sparing Covalent Inhibitor of Oncogenic (L858R, ex19del) and Resistant (T790M) EGFR Mutants for the Treatment of EGFR Mutant …” (J Med Chem, 2016).
# Key:
# [1] = Antitumor activity against human NCI-H1975 cells xenografted in Foxn1 nude mouse assessed as reduction in tumor volume at 25 mg/kg, po qd for 5 days relative to untreated control; assay type: functional
# How it was run: (§1)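 Female Foxn1 nude mice, H1975 cells inoculated subcutaneously. Randomized into groups once tumors reached 150−200 mm³, then dosed by oral gavage once daily for 5 days in 0.5% MC/0.5% Tween80 suspension (10 μL/g). Tumor volumes by caliper, (length × width × width)/2. %T/C = 100 × ΔT/ΔC, or % regression = 100 × ΔT/T_initial when ΔT < 0. Body weight recorded daily.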
# Mus musculus [2] = experiment: Toxicity in human NCI-H1975 cells xenografted Foxn1 nude mouse assessed as change in body weight at 25 mg/kg, po qd for 5 days (reference value: […]); assay type: organism-based; details: in vivo, 120 h
# [3] = Glutathione reactivity assessed as GSH adduct formation incubated for 1 hr using 10 mM glutathione
# How it was run: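 Compound incubated 1 h with 10 mM glutathione; GSH adduct formation measured.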
# [4] = Time duration during which free plasma concentration stays above in-vitro IC50 level in human NCI-H1975 cells xenografted Foxn1 nude mouse at 25 mg/kg, po qd for 5 days; assay type: ADME, organism-based; details: in vivo, 120 h
# How it was run: (§2)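 H1975 xenografts in Foxn1 nude mice, oral dosing once daily for 5 days. Plasma sampled after the last dose on day 5, at 30 min, 3 h, 7 h and 24 h. Free drug exposure was compared with in vitro cellular IC50 across the dosing interval.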
# [5] = molecular target: T1, Epidermal growth factor receptor (Homo sapiens, UniProt P00533, L858R/T790M); experiment: Inhibition of N-terminal 6x-HIS-tagged human recombinant EGFR (696 to 1022 residues) L858R/T790M mutant expressed in Sf9 cells pre-incubated for 90 mins followed by 1 mM ATP addition by HTRF assay
# How it was run: (§3)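 HTRF kinase assay on the EGFR L858R-T790M kinase domain at 1 mM ATP. Compound with either no preincubation or a 90 min enzyme/compound preincubation.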
# [6] = molecular target: T1, Epidermal growth factor receptor; experiment: Inhibition of N-terminal 6x-HIS-tagged human recombinant EGFR (696 to 1022 residues) L858R/T790M mutant expressed in Sf9 cells pre-incubated for 0 mins followed by 1 mM ATP addition by HTRF assay; how it was run: as §3
# [7] = molecular target: T1, Epidermal growth factor receptor; experiment: Inhibition of N-terminal 6x-HIS-tagged human recombinant EGFR (696 to 1022 residues) L858R/T790M mutant expressed in Sf9 cells pre-incubated for 90 mins followed by 10 uM ATP addition by HTRF assay
# [8] = molecular target: T2, Epidermal growth factor receptor (Homo sapiens, UniProt P00533); experiment: Inhibition of N-terminal 6x-HIS-tagged wild type human recombinant EGFR (696 to 1022 residues) expressed in Sf9 cells pre-incubated for 90 mins followed by 10 uM ATP addition by HTRF assay
# [9] = molecular target: T3, Epidermal growth factor receptor (Homo sapiens, UniProt P00533, L858R); experiment: Inhibition of N-terminal 6x-HIS-tagged human recombinant EGFR (696 to 1022 residues) L858R mutant expressed in Sf9 cells pre-incubated for 90 mins followed by 10 uM ATP addition by HTRF assay
# [10] = Inhibition of EGFR E746 to A750 deletion mutant phosphorylation in human patient derived HCC827 cells incubated for 3 hrs by ELISA method; assay type: cell-based; details: HCC827, 3 h
# How it was run: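 HCC827 cells plated at 7500/well in 5% FBS/RPMI and left overnight at 37 °C. Then 3 h with a 12-point compound dilution series, no EGF stimulation. Lysed in Triton/protease/phosphatase-inhibitor buffer. Phospho-EGFR (Y1173) read by sandwich ELISA: anti-EGFR capture, anti-phospho-EGFR, anti-rabbit-HRP, chemiluminescence. IC50 from at least duplicates.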
# [11] = molecular target: T1, Epidermal growth factor receptor; experiment: Inhibition of EGFR L858R/T790M mutant phosphorylation in human patient derived H1975 cells incubated for 3 hrs by ELISA method; assay type: cell-based
# [12] = molecular target: T2, Epidermal growth factor receptor; experiment: Inhibition of wild type human EGFR phosphorylation expressed in mouse NIH/3T3 cells incubated for 3 hrs by ELISA method; assay type: cell-based
# How it was run: (§4)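 Engineered NIH-3T3 cells expressing L858R-T790M, L858R or WT EGFR. 3 h compound treatment, then cellular phospho-EGFR target modulation read-out. IC50 averaged from at least duplicates.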
# [13] = molecular target: T1, Epidermal growth factor receptor; experiment: Inhibition of EGFR L858R/T790M mutant (unknown origin) phosphorylation expressed in mouse NIH/3T3 cells incubated for 3 hrs by ELISA method; assay type: cell-based; how it was run: as §4
# [14] = molecular target: T3, Epidermal growth factor receptor; experiment: Inhibition of EGFR L858R mutant (unknown origin) phosphorylation expressed in mouse NIH/3T3 cells incubated for 3 hrs by ELISA method; assay type: cell-based; how it was run: as §4
# [15] = molecular target: T3, Epidermal growth factor receptor; experiment: Inhibition of EGFR L858R mutant phosphorylation in human patient derived H3255 cells incubated for 3 hrs by ELISA method; assay type: cell-based
# [16] = molecular target: T2, Epidermal growth factor receptor; experiment: Inhibition of wild type EGFR phosphorylation in human HaCaT cells incubated for 3 hrs by ELISA method; assay type: cell-based
# [17] = Antitumor activity against human NCI-H1975 cells xenografted in Foxn1 nude mouse assessed as reduction in tumor volume at 20 mg/kg, po qd for 5 days relative to untreated control; assay type: functional; how it was run: as §1
# Cytochrome P450 2C9 = Cytochrome P450 2C9 (Homo sapiens, UniProt P11712); experiment: Inhibition of CYP2C9 (unknown origin); assay type: ADME
# [18] = Intrinsic clearance in human liver microsomes; assay type: ADME; details: read-out: CLH
# [19] = AUC in balb/c mouse at 20 mg/kg, po by liquid chromatography-tandem mass spectrometry; assay type: ADME, organism-based; details: in vivo
# How it was run: (§5)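 Rodent PK in male balb/c mice and male Wistar rats; plasma drug levels by LC-MS/MS. Mouse oral dosing at 20 mg/kg, with compounds given as a 0.5% methylcellulose/0.5% Tween 80 suspension or as solutions (PEG300/D5W, or ethanol/PEG300 with Solutol or D5W), depending on compound.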
# [20] = Oral bioavailability in balb/c mouse at 20 mg/kg by liquid chromatography-tandem mass spectrometry; assay type: ADME, organism-based; details: in vivo; how it was run: as §5
# [21] = Intrinsic clearance in mouse liver microsomes; assay type: ADME; details: read-out: CLH
# [22] = Clearance in balb/c mouse at 5 mg/kg, iv by liquid chromatography-tandem mass spectrometry; assay type: ADME, organism-based; details: in vivo; how it was run: as §5
# [23] = Antitumor activity against human NCI-H1975 cells xenografted in Foxn1 nude mouse assessed as reduction in tumor volume at 50 mg/kg, po qd for 5 days relative to untreated control; assay type: functional; how it was run: as §1
# Cytochrome P450 3A4 = Cytochrome P450 3A4 (Homo sapiens, UniProt P08684); experiment: Inhibition of CYP3A4 (unknown origin); assay type: ADME
# Cytochrome P450 2D6 = Cytochrome P450 2D6 (Homo sapiens, UniProt P10635); experiment: Inhibition of CYP2D6 (unknown origin); assay type: ADME
# Mus musculus [24] = experiment: Toxicity in human NCI-H1975 cells xenografted Foxn1 nude mouse assessed as change in body weight at 20 mg/kg, po qd for 5 days (reference value: […]); assay type: organism-based; details: in vivo, 120 h
# Mus musculus [25] = experiment: Toxicity in human NCI-H1975 cells xenografted Foxn1 nude mouse assessed as change in body weight at 50 mg/kg, po qd for 5 days (reference value: […]); assay type: organism-based; details: in vivo, 120 h
# [26] = Aqueous solubility of the compound at pH 6.8; assay type: physicochemical
# [27] = Time duration during which free plasma concentration stays above in-vitro IC50 level in human NCI-H1975 cells xenografted Foxn1 nude mouse at 20 mg/kg, po qd for 5 days; assay type: ADME, organism-based; details: in vivo, 120 h; how it was run: as §2
# T2 sequence (P00533 whole entry, the tested form may be a part): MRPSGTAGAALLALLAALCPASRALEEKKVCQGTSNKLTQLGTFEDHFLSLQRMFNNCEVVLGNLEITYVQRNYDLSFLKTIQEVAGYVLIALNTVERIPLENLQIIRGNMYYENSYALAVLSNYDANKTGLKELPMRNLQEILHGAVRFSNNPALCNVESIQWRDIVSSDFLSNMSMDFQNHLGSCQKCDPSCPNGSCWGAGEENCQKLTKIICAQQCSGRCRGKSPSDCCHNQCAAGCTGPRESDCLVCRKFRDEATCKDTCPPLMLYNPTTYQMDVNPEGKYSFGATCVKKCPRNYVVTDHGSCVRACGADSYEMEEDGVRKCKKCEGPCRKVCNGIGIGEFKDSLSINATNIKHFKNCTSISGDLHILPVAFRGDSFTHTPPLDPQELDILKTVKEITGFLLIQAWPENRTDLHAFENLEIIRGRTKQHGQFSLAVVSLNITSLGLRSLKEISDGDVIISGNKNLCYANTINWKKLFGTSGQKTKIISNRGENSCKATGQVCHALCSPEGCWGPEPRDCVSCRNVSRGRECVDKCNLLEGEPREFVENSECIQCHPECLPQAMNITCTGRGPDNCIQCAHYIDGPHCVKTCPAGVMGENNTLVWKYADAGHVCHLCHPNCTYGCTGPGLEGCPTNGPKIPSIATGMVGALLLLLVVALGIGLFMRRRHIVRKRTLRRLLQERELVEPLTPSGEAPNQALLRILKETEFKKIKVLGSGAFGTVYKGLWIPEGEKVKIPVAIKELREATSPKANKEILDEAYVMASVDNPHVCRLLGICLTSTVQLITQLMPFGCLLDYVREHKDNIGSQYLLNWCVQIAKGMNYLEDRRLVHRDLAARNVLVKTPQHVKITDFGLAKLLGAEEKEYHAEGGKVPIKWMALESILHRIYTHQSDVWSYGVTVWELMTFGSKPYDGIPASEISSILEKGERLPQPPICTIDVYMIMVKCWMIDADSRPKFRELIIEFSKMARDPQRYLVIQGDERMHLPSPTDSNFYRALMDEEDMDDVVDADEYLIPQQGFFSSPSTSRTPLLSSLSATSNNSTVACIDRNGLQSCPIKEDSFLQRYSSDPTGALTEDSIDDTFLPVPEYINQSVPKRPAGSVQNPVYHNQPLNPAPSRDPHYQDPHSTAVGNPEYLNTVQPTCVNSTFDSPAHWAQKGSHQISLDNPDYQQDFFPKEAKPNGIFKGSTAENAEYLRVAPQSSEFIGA
# T3 sequence (P00533 25-1210 L858R limits assumed): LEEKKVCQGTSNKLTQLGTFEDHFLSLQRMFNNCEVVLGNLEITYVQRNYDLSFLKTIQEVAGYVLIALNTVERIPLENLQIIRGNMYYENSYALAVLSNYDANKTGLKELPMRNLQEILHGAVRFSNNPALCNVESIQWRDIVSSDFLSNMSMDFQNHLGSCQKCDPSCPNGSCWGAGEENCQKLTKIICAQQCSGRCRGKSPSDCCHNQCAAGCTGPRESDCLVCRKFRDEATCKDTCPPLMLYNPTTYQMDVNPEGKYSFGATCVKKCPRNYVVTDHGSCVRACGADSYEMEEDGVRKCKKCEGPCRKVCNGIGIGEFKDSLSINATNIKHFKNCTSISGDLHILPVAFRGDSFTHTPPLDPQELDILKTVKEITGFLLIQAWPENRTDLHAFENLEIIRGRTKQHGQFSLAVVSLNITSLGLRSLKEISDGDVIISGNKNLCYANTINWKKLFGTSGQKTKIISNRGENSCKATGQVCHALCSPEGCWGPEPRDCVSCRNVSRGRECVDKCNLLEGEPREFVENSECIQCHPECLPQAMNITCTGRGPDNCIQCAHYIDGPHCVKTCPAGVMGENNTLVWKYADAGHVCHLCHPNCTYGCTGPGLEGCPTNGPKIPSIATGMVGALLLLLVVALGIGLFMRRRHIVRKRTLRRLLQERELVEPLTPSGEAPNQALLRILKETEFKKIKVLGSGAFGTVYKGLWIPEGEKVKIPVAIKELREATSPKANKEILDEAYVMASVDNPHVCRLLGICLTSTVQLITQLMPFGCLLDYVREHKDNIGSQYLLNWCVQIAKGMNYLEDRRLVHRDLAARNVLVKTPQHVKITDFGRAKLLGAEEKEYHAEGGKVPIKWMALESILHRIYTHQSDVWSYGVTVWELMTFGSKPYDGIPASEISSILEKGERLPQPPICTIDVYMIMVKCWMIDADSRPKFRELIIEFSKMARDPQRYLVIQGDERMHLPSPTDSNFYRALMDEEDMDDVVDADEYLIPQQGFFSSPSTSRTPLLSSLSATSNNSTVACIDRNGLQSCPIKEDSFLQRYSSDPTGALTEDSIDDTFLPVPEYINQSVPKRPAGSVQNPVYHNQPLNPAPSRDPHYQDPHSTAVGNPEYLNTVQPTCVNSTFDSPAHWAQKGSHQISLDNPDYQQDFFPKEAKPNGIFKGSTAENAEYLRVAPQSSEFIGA
# T1 sequence (P00533 25-1210 T790M/L858R limits assumed): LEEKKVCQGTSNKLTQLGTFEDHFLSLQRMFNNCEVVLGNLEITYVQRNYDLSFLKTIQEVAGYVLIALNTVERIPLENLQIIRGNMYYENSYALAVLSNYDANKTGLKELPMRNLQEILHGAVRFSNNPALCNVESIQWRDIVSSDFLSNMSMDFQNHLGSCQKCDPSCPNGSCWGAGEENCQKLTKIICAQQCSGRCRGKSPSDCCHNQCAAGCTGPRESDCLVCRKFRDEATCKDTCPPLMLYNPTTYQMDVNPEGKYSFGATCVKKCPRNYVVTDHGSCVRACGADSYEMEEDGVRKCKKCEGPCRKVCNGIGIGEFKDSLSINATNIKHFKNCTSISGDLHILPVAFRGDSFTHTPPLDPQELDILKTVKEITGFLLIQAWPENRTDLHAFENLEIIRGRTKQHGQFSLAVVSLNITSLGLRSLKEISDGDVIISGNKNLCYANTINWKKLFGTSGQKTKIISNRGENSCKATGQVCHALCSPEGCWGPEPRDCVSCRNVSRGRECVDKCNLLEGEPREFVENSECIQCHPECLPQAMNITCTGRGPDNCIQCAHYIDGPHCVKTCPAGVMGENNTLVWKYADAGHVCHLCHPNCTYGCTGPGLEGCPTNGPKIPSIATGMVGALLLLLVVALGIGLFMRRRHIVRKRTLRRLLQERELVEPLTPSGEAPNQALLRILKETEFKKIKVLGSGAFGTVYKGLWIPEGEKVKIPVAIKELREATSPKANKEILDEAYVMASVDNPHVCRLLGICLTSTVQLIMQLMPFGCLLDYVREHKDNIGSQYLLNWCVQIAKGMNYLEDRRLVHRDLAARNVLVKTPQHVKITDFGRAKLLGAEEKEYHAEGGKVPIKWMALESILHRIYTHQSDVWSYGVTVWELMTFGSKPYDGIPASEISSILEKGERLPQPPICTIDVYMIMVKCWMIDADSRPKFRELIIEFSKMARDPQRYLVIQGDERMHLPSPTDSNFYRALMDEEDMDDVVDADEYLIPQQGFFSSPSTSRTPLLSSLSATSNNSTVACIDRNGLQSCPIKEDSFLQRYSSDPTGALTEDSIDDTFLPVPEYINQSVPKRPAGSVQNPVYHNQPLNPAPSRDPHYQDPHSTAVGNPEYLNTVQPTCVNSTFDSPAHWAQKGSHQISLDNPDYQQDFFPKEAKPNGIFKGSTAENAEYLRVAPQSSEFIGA
# Chain of Cytochrome P450 2C9 (P11712 whole entry): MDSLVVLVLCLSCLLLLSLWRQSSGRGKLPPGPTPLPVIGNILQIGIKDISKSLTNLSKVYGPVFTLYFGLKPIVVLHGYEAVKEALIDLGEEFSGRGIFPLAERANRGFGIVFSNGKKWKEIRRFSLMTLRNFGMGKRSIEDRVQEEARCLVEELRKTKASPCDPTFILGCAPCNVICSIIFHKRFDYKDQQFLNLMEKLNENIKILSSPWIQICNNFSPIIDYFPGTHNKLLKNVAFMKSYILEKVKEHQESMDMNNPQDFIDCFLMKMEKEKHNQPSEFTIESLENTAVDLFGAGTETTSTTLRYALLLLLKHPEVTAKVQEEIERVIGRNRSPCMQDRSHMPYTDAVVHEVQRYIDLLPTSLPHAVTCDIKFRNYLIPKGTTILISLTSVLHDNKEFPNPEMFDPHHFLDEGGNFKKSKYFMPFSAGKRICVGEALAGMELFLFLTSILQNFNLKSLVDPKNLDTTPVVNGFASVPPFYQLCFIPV
# Chain of Cytochrome P450 2D6 (P10635 whole entry): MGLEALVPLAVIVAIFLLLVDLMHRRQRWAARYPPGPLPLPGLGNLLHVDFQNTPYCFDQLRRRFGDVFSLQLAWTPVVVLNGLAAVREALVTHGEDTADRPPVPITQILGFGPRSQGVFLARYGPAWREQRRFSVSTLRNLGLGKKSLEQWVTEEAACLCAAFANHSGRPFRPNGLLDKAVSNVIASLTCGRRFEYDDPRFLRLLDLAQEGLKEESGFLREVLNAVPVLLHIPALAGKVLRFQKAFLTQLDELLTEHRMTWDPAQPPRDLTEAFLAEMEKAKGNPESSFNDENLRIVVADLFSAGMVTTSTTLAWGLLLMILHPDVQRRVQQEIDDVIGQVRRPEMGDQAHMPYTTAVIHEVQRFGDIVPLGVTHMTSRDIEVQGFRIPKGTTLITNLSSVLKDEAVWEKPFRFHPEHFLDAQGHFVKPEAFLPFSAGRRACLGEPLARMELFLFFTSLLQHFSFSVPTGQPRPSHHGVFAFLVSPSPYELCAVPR
# Chain of Cytochrome P450 3A4 (P08684 whole entry): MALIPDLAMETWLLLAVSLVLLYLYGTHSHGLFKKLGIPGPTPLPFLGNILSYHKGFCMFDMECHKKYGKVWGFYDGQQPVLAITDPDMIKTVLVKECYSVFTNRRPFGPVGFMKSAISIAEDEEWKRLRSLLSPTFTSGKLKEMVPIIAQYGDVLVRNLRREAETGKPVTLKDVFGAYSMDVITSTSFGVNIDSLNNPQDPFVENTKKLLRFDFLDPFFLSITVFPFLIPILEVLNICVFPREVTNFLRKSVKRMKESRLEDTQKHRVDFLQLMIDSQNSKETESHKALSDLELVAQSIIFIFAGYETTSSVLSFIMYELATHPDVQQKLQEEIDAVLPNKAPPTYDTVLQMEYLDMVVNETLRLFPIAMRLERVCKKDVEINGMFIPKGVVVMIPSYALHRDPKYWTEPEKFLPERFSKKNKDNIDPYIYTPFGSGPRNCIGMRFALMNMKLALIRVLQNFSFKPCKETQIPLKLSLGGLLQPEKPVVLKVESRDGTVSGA
compound,measurement,setting,value
CN(C)C/C=C/C(=O)Nc1cc2c(Nc3ccc(F)c(Cl)c3)ncnc2cc1O[C@H]1CCOC1 [AFATINIB],T/C,[1],38%
same,Activity,Mus musculus [2],-2.4%
same,Drug metabolism,[3],60%
same,Time,[4],<= 14 hr
C=CC(=O)NCCn1c(NC(=O)c2cccc(C(F)(F)F)c2)nc2cc(C)ccc21,IC50,[5],> 50000 nM
same,IC50,[6],> 50000 nM
C=CC(=O)N1CCC(n2c(NC(=O)c3cccc(C(F)(F)F)c3)nc3cc(C)ccc32)CC1,IC50,[5],16500 nM
same,IC50,[6],> 37700 nM
C=CC(=O)N1CCC(n2c(NC(=O)c3cccc(C(F)(F)F)c3)nc3cc(C)ccc32)C1 (stereo not drawn),IC50,[5],> 50000 nM
same,IC50,[6],> 50000 nM
C=CC(=O)N[C@H]1CC[C@@H](n2c(NC(=O)c3cccc(C(F)(F)F)c3)nc3cc(C)ccc32)CC1,IC50,[5],> 50000 nM
same,IC50,[6],> 50000 nM
O=C(Nc1nc2ccccc2n1[C@H]1CC[C@H](O)CC1)c1cccc(C(F)(F)F)c1,IC50,[7],260 nM
same,IC50,[8],> 50000 nM
same,IC50,[9],2000 nM
C=CC(=O)NCCCn1c(NC(=O)c2cccc(C(F)(F)F)c2)nc2cc(C)ccc21,IC50,[5],50 nM
same,IC50,[6],> 50000 nM
same,IC50,[10],1650 nM
same,IC50,[11],525 nM
C=CC(=O)N[C@@H]1CCCC[C@H]1n1c(NC(=O)c2cccc(C(F)(F)F)c2)nc2cc(C)ccc21 (racemic),IC50,[5],> 50000 nM
same,IC50,[6],> 50000 nM
C=CC(=O)N[C@H]1CCC[C@@H](n2c(NC(=O)c3cccc(C(F)(F)F)c3)nc3cc(C)ccc32)C1 (racemic),IC50,[5],4 nM
same,IC50,[12],> 10000 nM
same,IC50,[6],> 50000 nM
same,IC50,[13],41.4 nM
same,IC50,[14],543 nM
C=CC(=O)N[C@H]1CCCC[C@H]1n1c(NC(=O)c2cccc(C(F)(F)F)c2)nc2cc(C)ccc21 (racemic),IC50,[5],> 50000 nM
same,IC50,[6],> 50000 nM
C=CC(=O)N1CCCCC(n2c(NC(=O)c3cccc(C(F)(F)F)c3)nc3cc(C)ccc32)C1 (stereo not drawn),IC50,[5],< 2 nM
same,IC50,[15],74.9 nM
same,IC50,[6],830 nM
same,IC50,[10],15.9 nM
same,IC50,[16],4330 nM
same,IC50,[11],6.1 nM
Cc1cc(C(=O)Nc2nc3cccc(C)c3n2[C@@H]2CCCCN(C(=O)/C=C/CN(C)C)C2)ccn1,T/C,[17],-6%
same,IC50,Cytochrome P450 2C9,> 25000 nM
same,microsomal CLint,[18],26 µL/min/mg
same,AUC,[19],3.53 µM·h
same,IC50,[15],3.05 nM
same,bioavailability,[20],34%
same,microsomal CLint,[21],62 µL/min/mg
same,clearance,[22],68.5 mL/min/kg
same,T/C,[23],-65%
same,IC50,[10],1.01 nM
same,Drug metabolism,[3],< 5%
same,IC50,[16],68 nM
same,IC50,Cytochrome P450 3A4,> 25000 nM
same,IC50,Cytochrome P450 2D6,> 25000 nM
same,Activity,Mus musculus [24],-1.1%
same,Activity,Mus musculus [25],-5%
same,solubility,[26],> 175 µM
same,IC50,[11],2.11 nM
same,Time,[27],<= 14 hr
C=CC(=O)Nc1ccccc1-n1c(NC(=O)c2cccc(C(F)(F)F)c2)nc2cc(C)ccc21,IC50,[5],> 32800 nM
same,IC50,[6],> 50000 nM
Cc1cccc2nc(NC(=O)c3cccc(C(F)(F)F)c3)n([C@H]3CC[C@H](O)CC3)c12,IC50,[7],90 nM
same,IC50,[8],5270 nM
same,IC50,[9],680 nM
